Experimental findings from PubChem BioAssay AID2300 (The Scripps Research Institute Molecular Screening Center, 2010) are described below.

Among all 320,000 compounds or so, about 380 (0.12%) were called active. The sample holds actives, similar compounds and a random draw of the others, so the mix is not that of the screen. Values without a mark were called inactive.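 Rule for the calls: active = percent inhibition above the cutoff of mean plus 3 SD of all tested compounds, set per screening campaign (cut at about 20% in these data); inactive = the rest.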

Sequence of Photoreceptor-specific nuclear receptor (Homo sapiens) (Q9Y5X4 whole entry, looked up): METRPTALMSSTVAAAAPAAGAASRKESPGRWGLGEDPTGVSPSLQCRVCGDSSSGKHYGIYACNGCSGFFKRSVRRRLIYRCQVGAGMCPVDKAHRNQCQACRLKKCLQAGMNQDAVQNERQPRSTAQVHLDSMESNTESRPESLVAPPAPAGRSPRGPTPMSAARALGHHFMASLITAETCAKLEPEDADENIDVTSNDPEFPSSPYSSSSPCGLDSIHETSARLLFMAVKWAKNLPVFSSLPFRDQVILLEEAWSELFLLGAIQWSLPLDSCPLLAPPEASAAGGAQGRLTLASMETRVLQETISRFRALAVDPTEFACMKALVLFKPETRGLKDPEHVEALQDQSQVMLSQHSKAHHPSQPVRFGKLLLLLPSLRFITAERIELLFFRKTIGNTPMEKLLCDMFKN

The target in the experiment is Photoreceptor-specific nuclear receptor (Homo sapiens) (UniProt Q9Y5X4). Nature of the experiment: inhibitors of NR2E3-RetCOR corepressor binding, primary screen, NR2E3 agonist project, biochemical, TR-FRET, GST-NR2E3, biotin-RetCOR (AID 2300).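 Note: 0% = DMSO wells and 100% = biotin wells as full block of FRET.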 As to conditions: 1536-well, at 4.78 µM, active compounds read high. A digest of the protocol: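 system = GST-tagged NR2E3 plus biotinylated RetCOR corepressor | input = 1.35 nM GST-NR2E3 | also added = 7 nM biotin-RetCOR | schedule = 5 h incubation at 4 °C | measured by = TR-FRET with europium anti-GST and streptavidin-D2, 340 nm excitation | read-out = percent loss of FRET ratio relative to control wells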
`Cc1ccc(-c2nc(CSCC(=O)NC3CCN(Cc4ccccc4)CC3)c(C)o2)cc1`: the inhibition of corepressor binding was 1.78%.
`CN(Cc1ccccc1)Cc1ccccc1F`: the inhibition of corepressor binding is 24.1% (active).
Consider `COc1cccc(-n2c(=S)[nH]c3c(oc4ccccc43)c2=O)c1`, for which the inhibition of corepressor binding is 29.2% (active).
In the case of `N#C/C(C(=S)Nc1ccccc1)=C1/NN=C(N2CCOCC2)N1c1ccccc1`, the inhibition of corepressor binding was -1.05%.
The value for `Cn1c(=O)c(=O)n(C)c2cc(S(=O)(=O)CCC(=O)N3CCCCC3)ccc21` was 1.89%; that for `Cc1c(Cl)cccc1NC(=O)[C@@]1(CC(=O)O)CC(/C=C/c2ccccc2)=NO1` was -2.16%; that for `NC(=S)c1ccc(C(N)=S)o1` was 2.26%.
As for `O=[N+]([O-])/C(N=Nc1ccccc1)=N\Nc1ccccc1`, the inhibition of corepressor binding was -0.3%.
Consider `O=[N+]([O-])c1ccc(Oc2ccc(F)cc2Br)c2ccncc12`, for which the inhibition of corepressor binding is 3.74%.
Take `O=C(Nc1cc(S(=O)(=O)N2CCOCC2)ccc1Cl)c1cc(=O)c2ccccc2o1`: the inhibition of corepressor binding is 1.24%.
Regarding `CCOc1cc(C2/C(=C(/O)c3ccc(S(=O)(=O)N4CCCCC4)cc3)C(=O)C(=O)N2CCOC)ccc1O` (configuration not stated), the inhibition of corepressor binding is 0.08%.
Take `O=C(CCNS(=O)(=O)c1cccs1)N1CCN(c2ccc(F)cc2)CC1`: the inhibition of corepressor binding is 0.06%.
For `CCc1cc2c(SCC(=O)Nc3ncc(Cl)c(C)c3Cl)ncnc2s1`, the inhibition of corepressor binding is 2.24%.
As for `NNC(=O)CSc1nnc(-c2ccccc2)n1-c1ccccc1`, the inhibition of corepressor binding is 3.63%.
Regarding `COC(=O)[C@]1(C)N[C@H](c2ccc(-c3ccc(Cl)c(Cl)c3)cc2)[C@@H]2C(=O)N(C)C(=O)[C@@H]21`, the inhibition of corepressor binding is -0.27%.
In the case of `CN(C)CCOc1cccc(Br)c1`, the inhibition of corepressor binding was -0.9%.
As to `Cc1ccn2c(c1)nc(=O)c1cc(S(=O)(=O)N3CCC(C)CC3)ccc12`, the inhibition of corepressor binding was 2.72%.
`O=C(CNCc1ccco1)Nc1cc(S(=O)(=O)N2CCOCC2)ccc1N1CCCC1`: the inhibition of corepressor binding is 6.04%.
As to `O=C(COC(=O)Cc1ccc(Br)cc1)Nc1c(F)c(F)c(F)c(F)c1F`, the inhibition of corepressor binding is -1.39%.
As to `CC1CCN(S(=O)(=O)c2ccc3c(c2)n(C)c(=O)n3C)CC1`, the inhibition of corepressor binding is 0.8%.
As for `COc1ccc2c3c1O[C@H]1C[C@@H](O)C=C[C@@]31CCN(C)C2`, the inhibition of corepressor binding is 4.69%.
The value for `CCOC(=O)c1ccc(NC(=S)N2CCN(c3ccccn3)CC2)cc1` was 43.1% (active); that for `CCC1(CC)Cc2ccccc2-c2nc(CCl)[nH]c(=O)c21` was -2.67%.
Turning to `COc1cccc(N(CC(=O)NCCSc2ccccn2)S(C)(=O)=O)c1`, the inhibition of corepressor binding is -2.09%.
The value for `CCCOc1ccc(C2C(C(=O)c3ccc(C)o3)=C(O)C(=O)N2CCCn2ccnc2)cc1` (configuration not stated) was 11.4%.
On to `O=C(COC(=O)c1ccc(NS(=O)(=O)c2cccs2)cc1O)Nc1ccc(F)cc1`, for which the inhibition of corepressor binding is 0.61%.
With `Cc1csc(Nc2ccc(Cl)cc2)[n+]1-c1ccc(Cl)cc1`, the inhibition of corepressor binding is -0.2%.
Next, `CCCOC1CCCN(Cc2cn(C)nc2-c2ccccc2F)C1` (configuration not stated): -1.73%; `CC1(C)CC(O)C(CCC(O)c2ccccc2)C(C)(C)N1` (configuration not stated): 0.53%; `COC(C)(C)[C@]12CC(O)(C(C)C)ON1[C@H]1CCCCC1N2O` (some centres not stated): -1%.
Take `CC(=O)N1CCC(C(=O)Nc2nc(-c3ccccc3)ns2)CC1`: the inhibition of corepressor binding is 1.17%.
Take `O=C(Oc1ccccc1)Oc1ccc2c(c1)oc(=O)c1ccccc12`: the inhibition of corepressor binding was 26% (active).
